Source: ChEMBL document CHEMBL3352128, “Design, synthesis and biological evaluation of thienopyridinones as Chk1 inhibitors” (Bioorg Med Chem, 2014)
Activity calls are given as the source filed them. The calls are words filed in the database; no cut-off is given here.

Columns and labels:
[1] = target: T1, Serine/threonine-protein kinase Chk1 (Homo sapiens, UniProt O14757); assay: Inhibition of Chk1 (unknown origin) by luminescent ADP-Glo assay
T1 sequence (O14757 whole entry): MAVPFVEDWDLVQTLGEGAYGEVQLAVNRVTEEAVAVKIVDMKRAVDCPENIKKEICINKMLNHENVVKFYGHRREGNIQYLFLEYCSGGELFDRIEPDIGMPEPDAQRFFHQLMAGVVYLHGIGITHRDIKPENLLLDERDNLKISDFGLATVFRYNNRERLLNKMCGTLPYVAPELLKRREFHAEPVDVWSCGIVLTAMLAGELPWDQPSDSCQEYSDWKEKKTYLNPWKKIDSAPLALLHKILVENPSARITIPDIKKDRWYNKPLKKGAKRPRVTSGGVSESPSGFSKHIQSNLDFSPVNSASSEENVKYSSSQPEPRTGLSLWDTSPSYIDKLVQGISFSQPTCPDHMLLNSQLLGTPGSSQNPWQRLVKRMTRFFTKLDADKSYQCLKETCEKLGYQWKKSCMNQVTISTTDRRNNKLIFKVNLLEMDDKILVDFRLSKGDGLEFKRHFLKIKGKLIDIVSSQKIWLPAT

CDK2/Cyclin A2 = CDK2/Cyclin A2 (Homo sapiens, UniProt P24941); assay: Inhibition of CDK2/cyclin A (unknown origin) by HTRF kinase assay; assay type: protein-complex assay
Procedure, shortened: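 CDK2/cyclin A was purchased enzyme, tested with an HTRF kinase assay kit. Compounds were first screened at 1 µg/mL final, and those giving more than 40% inhibition were taken forward to IC50.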

Aurora kinase A = target: T2, Aurora kinase A (Homo sapiens, UniProt O14965); assay: Inhibition of Aurora A (unknown origin) expressed in Escherichia coli by ZLYTETM assay
T2 sequence (O14965 whole entry): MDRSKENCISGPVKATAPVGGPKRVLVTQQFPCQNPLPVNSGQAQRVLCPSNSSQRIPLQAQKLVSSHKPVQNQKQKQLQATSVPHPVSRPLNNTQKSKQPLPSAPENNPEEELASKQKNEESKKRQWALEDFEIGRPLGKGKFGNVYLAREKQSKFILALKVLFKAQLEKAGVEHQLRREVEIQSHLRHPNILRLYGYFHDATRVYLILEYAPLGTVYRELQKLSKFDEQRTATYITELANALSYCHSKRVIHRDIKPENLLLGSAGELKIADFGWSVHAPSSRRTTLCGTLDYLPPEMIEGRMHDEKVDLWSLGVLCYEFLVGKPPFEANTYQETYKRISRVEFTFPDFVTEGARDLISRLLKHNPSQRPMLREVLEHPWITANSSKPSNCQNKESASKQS
Procedure, shortened: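 Z'-LYTE kinase assay. Aurora A was recombinant protein expressed in E. coli. Compounds were first tested at 1 µg/mL final. Those giving more than 40% inhibition were taken further, with IC50 reported.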

Protein kinase C (PKC) = assay: Inhibition of PKC (unknown origin) by Z'-LYTETM kinase assay; parameters: species or system Homo sapiens
Homo sapiens [2] = species on record: Homo sapiens; assay: Selectivity index, ratio of IC50 for CDK2/cyclinA (unknown origin) to IC50 for Chk1 (unknown origin)
Homo sapiens [3] = species on record: Homo sapiens; assay: Selectivity index, ratio of IC50 for Aurora A (unknown origin) to IC50 for Chk1 (unknown origin)
Homo sapiens [4] = species on record: Homo sapiens; assay: Selectivity index, ratio of IC50 for PKC (unknown origin) to IC50 for Chk1 (unknown origin)
RPMI8266 [5] = assay: Cytotoxicity against human […] cells at 100 nM after 72 hrs by MTS assay; assay type: functional, cell-based
Procedure, shortened: (§1)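 RPMI 8226 myeloma cells were seeded at 5 × 10³ cells per well in 100 µL. They were treated with Chk1 inhibitor at 100 nM, with melphalan (1, 3 and 10 µM), or with both, for 72 h. MTS was then added at 0.5 mg/mL final for 2–4 h to read growth.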

RPMI8266 [6] = assay: Potentiation of melphalan-induced cytotoxicity against human […] cells at 100 nM after 72 hrs by MTS assay; assay type: functional, cell-based; procedure, shortened: as §1

IC50 [1] [nM] | IC50 (CDK2/Cyclin A2) [nM] | IC50 (Aurora kinase A) [nM] | IC50 (Protein kinase C (PKC)) [nM] | Ratio IC50 (Homo sapiens [2]) | Ratio IC50 (Homo sapiens [3]) | Ratio IC50 (Homo sapiens [4]) | SMILES | further results
5.22 | 852 | 495 | 522.51 | > 20 | > 20 | > 20 | O=c1[nH]c2sccc2c(N[C@H]2CCCNC2)c1-c1nc2ccccc2[nH]1 | 
4.05 | 334 | 1050 | 168.89 | > 20 | > 20 | > 20 | O=c1[nH]c2sc(Cl)cc2c(NC2CCCNC2)c1-c1nc2ccccc2[nH]1 (stereo not given) | Activity (RPMI8266 [5]): inactive; Activity (RPMI8266 [6]): Active
> 10000 |  |  |  |  |  |  | COC(=O)CCNc1c(-c2nc3ccccc3[nH]2)c(=O)[nH]c2sccc12 | 
2.33 | 393 | 328 | 204.48 | > 20 | > 20 | > 20 | COc1ccc2[nH]c(-c3c(N[C@H]4CCCNC4)c4cc(Cl)sc4[nH]c3=O)nc2c1 | Activity (RPMI8266 [5]): inactive; Activity (RPMI8266 [6]): Active
> 10000 |  |  |  |  |  |  | CNCCNc1c(-c2nc3ccccc3[nH]2)c(=O)[nH]c2sccc12 | 
 |  |  |  |  |  |  | NC(=O)Nc1cc(-c2cccc(F)c2)sc1C(=O)N[C@H]1CCCNC1 | Activity (RPMI8266 [5]): inactive; Activity (RPMI8266 [6]): Active
> 10000 |  |  |  |  |  |  | O=c1[nH]c2sccc2c(NCCO)c1-c1nc2ccccc2[nH]1 | 
4.83 | 246 | 1590 | 392.71 | > 20 | > 20 | > 20 | O=c1[nH]c2sc(Br)cc2c(NC2CCCNC2)c1-c1nc2ccccc2[nH]1 (stereo not given) | 
> 10000 |  |  |  |  |  |  | O=c1[nH]c2sccc2c(N2CCOCC2)c1-c1nc2ccccc2[nH]1 | 
> 10000 |  |  |  |  |  |  | NCCNc1c(-c2nc3ccccc3[nH]2)c(=O)[nH]c2sccc12 | 
3.53 |  |  |  |  |  |  | O=c1[nH]c2sc(Cl)cc2c(N[C@H]2CCCNC2)c1-c1nc2ccccc2[nH]1 | 
15.6 | 849 | 791 | 695.85 | > 20 | > 20 | > 20 | O=c1[nH]c2sccc2c(NC2CCCNC2)c1-c1nc2ccccc2[nH]1 (stereo not given) | 
41 |  |  |  |  |  |  | O=c1[nH]c2sc(Cl)cc2c(NC2CCNC2)c1-c1nc2ccccc2[nH]1 (stereo not given) | 
9.84 |  |  |  |  |  |  | Cc1cc2c(NC3CCCNC3)c(-c3nc4ccccc4[nH]3)c(=O)[nH]c2s1 (stereo not given) | 
> 10000 |  |  |  |  |  |  | O=c1[nH]c2sccc2c(N2CCCCC2)c1-c1nc2ccccc2[nH]1 | 
7.54 | 256 | 202 | 814.06 | > 20 | > 20 | > 20 | O=c1[nH]c2ccsc2c(NC2CCCNC2)c1-c1nc2ccccc2[nH]1 (stereo not given) | 
47.5 |  |  |  |  |  |  | O=c1[nH]c2sccc2c(NC2CCNC2)c1-c1nc2ccccc2[nH]1 (stereo not given) | 
116 |  |  |  |  |  |  | O=c1[nH]c2sccc2c(NCC2CCNCC2)c1-c1nc2ccccc2[nH]1 | 
> 10000 |  |  |  |  |  |  | O=c1[nH]c2sccc2c(N2CCC(CO)CC2)c1-c1nc2ccccc2[nH]1 | 
23.2 |  |  |  |  |  |  | Cc1cc2c(NC3CCNC3)c(-c3nc4ccccc4[nH]3)c(=O)[nH]c2s1 (stereo not given) | 
178 |  |  |  |  |  |  | CN(C)CCNc1c(-c2nc3ccccc3[nH]2)c(=O)[nH]c2sccc12 | 
> 10000 |  |  |  |  |  |  | O=c1[nH]c2sccc2c(NCCN2CCOCC2)c1-c1nc2ccccc2[nH]1 | 
9.94 |  |  |  |  |  |  | O=c1[nH]c2sccc2c(NC2CCNCC2)c1-c1nc2ccccc2[nH]1 | 
15.3 |  |  |  |  |  |  | O=c1[nH]c2sc(Br)cc2c(NC2CCNC2)c1-c1nc2ccccc2[nH]1 (stereo not given) | 
24.7 |  |  |  |  |  |  | O=c1[nH]c2ccsc2c(NC2CCNC2)c1-c1nc2ccccc2[nH]1 (stereo not given) | 
> 10000 |  |  |  |  |  |  | O=c1[nH]c2sccc2c(NC2CCCCC2)c1-c1nc2ccccc2[nH]1 | 

SMILES | IC50 [1] [nM] | IC50 (CDK2/Cyclin A2) [nM] | IC50 (Aurora kinase A) [nM] | IC50 (Protein kinase C (PKC)) [nM] | Ratio IC50 (Homo sapiens [2]) | Ratio IC50 (Homo sapiens [3]) | Ratio IC50 (Homo sapiens [4]) | further results
O=c1[nH]c2sccc2c(NC2CN3CCC2CC3)c1-c1nc2ccccc2[nH]1 (stereo not given) | 14 | 1630 | > 10000 | 1001.81 | 100 | > 20 | 100 | 
COc1ccc2[nH]c(-c3c(NC4CN5CCC4CC5)c4cc(Cl)sc4[nH]c3=O)nc2c1 (stereo not given) | 5.36 | 4300 | 1400 | 8186.03 | 100 | > 20 | 100 | 
O=c1[nH]c2sc(Cl)cc2c(NC2CN3CCC2CC3)c1-c1nc2ccccc2[nH]1 (stereo not given) | 6.23 | 3190 | > 10000 | 2018.88 | 100 | > 20 | 100 | Activity (RPMI8266 [5]): inactive; Activity (RPMI8266 [6]): Active
